Converted amounts (≈) assume the structure as drawn.
Assays:
[1] = biological target: T1, Peroxisome proliferator-activated receptor gamma (Homo sapiens, UniProt P37231); experiment: Binding affinity against peroxisome proliferator activated receptor gamma (PPAR-gamma)
T1 sequence (P37231 whole entry): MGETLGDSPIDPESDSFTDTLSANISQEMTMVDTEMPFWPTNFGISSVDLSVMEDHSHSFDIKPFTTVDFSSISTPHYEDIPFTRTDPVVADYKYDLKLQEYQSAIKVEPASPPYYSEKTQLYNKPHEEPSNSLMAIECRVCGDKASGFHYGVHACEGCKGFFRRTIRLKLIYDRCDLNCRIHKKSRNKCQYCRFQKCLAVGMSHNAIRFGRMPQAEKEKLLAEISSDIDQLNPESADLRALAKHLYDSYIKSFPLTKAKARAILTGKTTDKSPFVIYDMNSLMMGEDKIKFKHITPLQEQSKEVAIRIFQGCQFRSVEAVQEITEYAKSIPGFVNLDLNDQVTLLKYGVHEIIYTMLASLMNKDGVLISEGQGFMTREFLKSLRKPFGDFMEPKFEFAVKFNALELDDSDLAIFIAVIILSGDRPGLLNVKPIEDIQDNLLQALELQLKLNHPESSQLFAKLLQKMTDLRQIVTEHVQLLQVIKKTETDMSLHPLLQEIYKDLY

[2] = biological target: T1, Peroxisome proliferator-activated receptor gamma; experiment: in vitro agonist activity against peroxisome proliferator activated receptor-gamma (PPAR-gamma), using alkaline phosphatase activity transactivator assay; assay type: functional
[3] = Solubility in simulated gastric fluid.; assay type: physicochemical; settings: read-out: S
Procedure, shortened: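 Solubility in simulated gastric fluid, pH 1.2, in temperature-controlled shaking water baths. Samples were drawn, passed through a 0.22-µm filter, diluted in water/acetonitrile (60:40), and quantified by HPLC on a phenyl reverse-phase column.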

[4] = Solubility in phosphate buffer at pH 7.4.; assay type: physicochemical
Procedure, shortened: (§1)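 Solubility in 0.06 M phosphate buffer, pH 7.4, in temperature-controlled shaking water baths. Samples were drawn, passed through a 0.22-µm filter, diluted in water/acetonitrile (60:40), and quantified by HPLC on a phenyl reverse-phase column. Reported in mg/mL.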

[5] = biological target: T1, Peroxisome proliferator-activated receptor gamma; experiment: The compound was tested functionally in vitro for inducing 50% of the maximum alkaline phosphatase activity (Transactivation) against Peroxisome proliferator activated receptor gamma; assay type: functional
[6] = biological target: T1, Peroxisome proliferator-activated receptor gamma; experiment: The compound was tested in vitro for inhibiting the 50% binding of Peroxisome proliferator activated receptor gamma
Procedure, shortened: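 Radioligand competition binding to the human PPARγ ligand-binding domain. IC50 is the concentration inhibiting 50% of specific radioligand binding. Apparent Ki = IC50/(1 + [L]/Kd), where [L] is the radioligand concentration and Kd its dissociation constant. Reported as pKi (−log Ki).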

[7] = Solubility in pH 7.4 Phosphate buffer; assay type: physicochemical; procedure, shortened: as §1
[8] = system: Rattus norvegicus; experiment: Compound was tested in vivo for Antihyperglycemic activity in diabetic rats, activity is expressed as percent reduction of plasma glucose; assay type: functional
Procedure, shortened: (§2)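 Nine-week-old male Zucker diabetic fatty rats, n = 8/group, baseline-matched for plasma glucose. The highest test dose was given twice daily by oral gavage for 17 days. Tail-vein blood was drawn on days 0, 3, 7 and 17 for plasma glucose, insulin, triglycerides and NEFAs. The value is mean ± SEM percent reduction versus vehicle controls on day 17.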

[9] = organism: Rattus norvegicus; experiment: Compound was tested for Antihyperlipidemic activity, activity is expressed as percent reduction of Triglycerides; assay type: functional; procedure, shortened: as §2
[10] = system: Rattus norvegicus; experiment: Compound was tested in vivo for Antihyperglycemic activity in diabetic rats, activity is expressed as percent reduction of HbA-1c; assay type: functional
Procedure, shortened: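 Male ZDF rats, nine weeks old, 8 per group, were matched at baseline on plasma glucose. They were dosed orally by gavage twice daily for 17 days at the maximum test dose. Glycosylated hemoglobin was measured on day 17. Data are mean ± SEM percent reduction relative to the vehicle control group.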

[11] = organism: Rattus norvegicus; experiment: Compound was tested for Antihyperlipidemic activity, activity is expressed as percent reduction of NEFAs; assay type: functional; procedure, shortened: as §2

| Structure (SMILES) | Ki [1] [nM] | EC50 [2] [nM] | also measured |
| --- | --- | --- | --- |
| CSc1nc(NC(Cc2ccc(OCCN(C)c3nc4ccccc4o3)cc2)C(=O)O)c(C(=O)c2ccccc2)s1 (configuration not stated) | 42.7 | 4070 | – |
| CN(CCOc1ccc(CC(Nc2ccccc2C(=O)c2ccsc2)C(=O)O)cc1)c1nc2ccccc2o1 (configuration not stated) | 2.34 | 63.1 | – |
| CN(CCOc1ccc(CC(Nc2ccccc2C(=O)c2cccc(OCc3ccccc3)c2)C(=O)O)cc1)c1nc2ccccc2o1 (configuration not stated) | – | – | EC50 [5]: 741 nM; Ki [6]: 53.7 nM |
| Cc1ccc(C(=O)c2ccccc2NC(Cc2ccc(OCCN(C)c3nc4ccccc4o3)cc2)C(=O)O)cc1 (configuration not stated) | 2.82 | 8.51 | – |
| COc1ccc(C(=O)c2ccccc2NC(Cc2ccc(OCCN(C)c3nc4ccccc4o3)cc2)C(=O)O)cc1 (configuration not stated) | 5.62 | 32.4 | – |
| CN(CCOc1ccc(CC(Nc2ccccc2C(=O)c2ccccc2C(F)(F)F)C(=O)O)cc1)c1nc2ccccc2o1 (configuration not stated) | 2.69 | 39.8 | – |
| COc1ccccc1C(=O)c1ccccc1NC(Cc1ccc(OCCN(C)c2nc3ccccc3o2)cc1)C(=O)O (configuration not stated) | – | 38 | – |
| CN(CCOc1ccc(CC(Nc2ccccc2C(=O)C2CCCC2)C(=O)O)cc1)c1nc2ccccc2o1 (configuration not stated) | 6.46 | 18.2 | – |
| COc1cccc(C(=O)c2ccccc2NC(Cc2ccc(OCCN(C)c3nc4ccccc4o3)cc2)C(=O)O)c1 (configuration not stated) | 2.29 | 117 | – |
| CN(CCOc1ccc(CC(Nc2ccccc2C(=O)C2CCCCCC2)C(=O)O)cc1)c1nc2ccccc2o1 (configuration not stated) | 39.8 | 7.76 | – |
| CN(CCOc1ccc(CC(Nc2ccccc2C(=O)c2ccc(OCc3ccccc3)cc2)C(=O)O)cc1)c1nc2ccccc2o1 (configuration not stated) | 66.1 | 759 | – |
| Cc1oc(-c2ccccc2)nc1CCOc1ccc(C[C@H](Nc2ccccc2C(=O)c2ccccc2)C(=O)O)cc1 [FARGLITAZAR] | – | – | solubility [3]: < 1 µg/mL; solubility [7]: < 1 µg/mL |
| COC(=O)c1ccccc1N[C@@H](Cc1ccc(OCCc2nc(-c3ccccc3)oc2C)cc1)C(=O)O [GW7845] | – | – | Reduction [8]: 67%; Reduction [9]: 82%; solubility [3]: < 2 µg/mL; Reduction [10]: 40%; solubility [4]: 300 µg/mL (≈ 599 µM); Reduction [11]: 87% |
| CN(CCOc1ccc(CC(Nc2cscc2C(=O)c2ccccc2)C(=O)O)cc1)c1nc2ccccc2o1 (configuration not stated) | 2.57 | 8.32 | – |
| CN(CCOc1ccc(C[C@H](Nc2ccccc2C(=O)C2CCCCC2)C(=O)O)cc1)c1nc2ccccc2o1 | 4.07 | 2.88 | – |
| CN(CCOc1ccc(CC(Nc2ccccc2C(=O)c2cccc(C(F)(F)F)c2)C(=O)O)cc1)c1nc2ccccc2o1 (configuration not stated) | 2.63 | 11.7 | – |
| CN(CCOc1ccc(CC(Nc2ccccc2C(=O)c2ccc(-c3ccccc3)cc2)C(=O)O)cc1)c1nc2ccccc2o1 (configuration not stated) | – | – | EC50 [5]: 24 nM; Ki [6]: 49 nM |
| CN(CCOc1ccc(CC(Nc2ccsc2C(=O)c2ccccc2)C(=O)O)cc1)c1nc2ccccc2o1 (configuration not stated) | 9.77 | 12 | – |
| CN(CCOc1ccc(CC(Nc2ccccc2C(=O)c2ccc(C(F)(F)F)cc2)C(=O)O)cc1)c1nc2ccccc2o1 (configuration not stated) | 5.13 | 24 | – |
| CN(CCOc1ccc(CC(Nc2sccc2C(=O)c2ccccc2)C(=O)O)cc1)c1nc2ccccc2o1 (configuration not stated) | 23.4 | 38 | – |
| Cc1c(C)c2c(c(C)c1O)CCC(C)(COc1ccc(CC3SC(=O)NC3=O)cc1)O2 (configuration not stated) [TROGLITAZONE] | – | – | Reduction [8]: 59%; Reduction [9]: 85%; Reduction [10]: 35%; Reduction [11]: 81% |
| CN(CCOc1ccc(C[C@@H](Nc2ccccc2C(=O)C2CCCCC2)C(=O)O)cc1)c1nc2ccccc2o1 | 1550 | > 10000 | – |
| CN(CCOc1ccc(CC(Nc2ccncc2C(=O)c2ccccc2)C(=O)O)cc1)c1nc2ccccc2o1 (configuration not stated) | 155 | 9330 | – |
| CN(CCOc1ccc(CC(Nc2ccccc2C(=O)c2cccc3ccccc23)C(=O)O)cc1)c1nc2ccccc2o1 (configuration not stated) | – | – | EC50 [5]: 85.1 nM; Ki [6]: 3.24 nM |
| CN(CCOc1ccc(CC(Nc2ccc(Cl)cc2C(=O)c2ccccc2)C(=O)O)cc1)c1nc2ccccc2o1 (configuration not stated) | 8.71 | 89.1 | – |

The next lines start with results.

| Ki [1] [nM] | EC50 [2] [nM] | Structure (SMILES) | also measured |
| --- | --- | --- | --- |
| 3.02 | 0.912 | CCOC(=O)c1ccccc1NC(Cc1ccc(OCCc2nc(-c3ccccc3)oc2C)cc1)C(=O)O (configuration not stated) | – |
| 191 | 15.1 | Cc1oc(-c2ccccc2)nc1CCOc1ccc(C[C@@H](Nc2ccccc2C(=O)C2CCCCC2)C(=O)O)cc1 | solubility [3]: 2 µg/mL (≈ 3.62 µM); solubility [4]: 52 µg/mL (≈ 94.1 µM) |
| – | 0.912 | Cc1oc(-c2ccccc2)nc1CCOc1ccc(CC(Nc2ccccc2C(=O)c2ccncc2)C(=O)O)cc1 (configuration not stated) | solubility [3]: 87 µg/mL (≈ 159 µM); solubility [4]: 1150 µg/mL (≈ 2100 µM) |
| 2.69 | 16.6 | Cc1cccc(C(=O)c2ccccc2NC(Cc2ccc(OCCN(C)c3nc4ccccc4o3)cc2)C(=O)O)c1 (configuration not stated) | – |
| 0.933 | 1.48 | Cc1oc(-c2ccccc2)nc1CCOc1ccc(CC(Nc2ccccc2C(=O)c2cccnc2)C(=O)O)cc1 (configuration not stated) | solubility [3]: 18 µg/mL (≈ 32.9 µM); solubility [4]: 55 µg/mL (≈ 100 µM) |
| 3.39 | 24.5 | Cc1oc(-c2ccccc2)nc1CCOc1ccc(CC(Nc2ccccc2C(=O)c2cccc(CO)c2)C(=O)O)cc1 (configuration not stated) | solubility [4]: 1340 µg/mL (≈ 2320 µM) |
| 15.5 | 32.4 | CNC(=O)c1ccccc1NC(Cc1ccc(OCCc2nc(-c3ccccc3)oc2C)cc1)C(=O)O (configuration not stated) | – |
| 251 | 562 | Cc1oc(-c2ccccc2)nc1CCOc1ccc(CC(Nc2ccccc2C(=O)N(C)C)C(=O)O)cc1 (configuration not stated) | – |
| – | 417 | Cc1oc(-c2ccccc2)nc1CCOc1ccc(CC(Nc2ccccc2C(=O)c2cccc(CN(C)C)c2)C(=O)O)cc1 (configuration not stated) | solubility [3]: 9 µg/mL (≈ 14.9 µM); solubility [4]: 9 µg/mL (≈ 14.9 µM) |
| – | 9.33 | Cc1ccccc1C(=O)c1ccccc1NC(Cc1ccc(OCCN(C)c2nc3ccccc3o2)cc1)C(=O)O (configuration not stated) | – |
| – | 0.282 | Cc1oc(-c2ccccc2)nc1CCOc1ccc(C[C@H](Nc2ccccc2C(=O)C2CCCCC2)C(=O)O)cc1 | – |
| 646 | 7590 | Cc1oc(-c2ccccc2)nc1CCOc1ccc(CC(Nc2ccccc2C(=O)c2ccc(C(=O)O)cc2)C(=O)O)cc1 (configuration not stated) | – |
| 0.977 | 0.575 | Cc1oc(-c2ccccc2)nc1CCOc1ccc(CC(Nc2ccccc2C(=O)OC(C)C)C(=O)O)cc1 (configuration not stated) | – |
| 3.24 | 8.91 | Cc1oc(-c2ccccc2)nc1CCOc1ccc(CC(Nc2ccccc2C(=O)c2cccc(N)c2)C(=O)O)cc1 (configuration not stated) | solubility [3]: 3 µg/mL (≈ 5.34 µM); solubility [4]: 525 µg/mL (≈ 935 µM) |
| 13.5 | 229 | Cc1ccc(NC(Cc2ccc(OCCN(C)c3nc4ccccc4o3)cc2)C(=O)O)c(C(=O)c2ccccc2)c1 (configuration not stated) | – |
| 813 | 209 | Cc1oc(-c2ccccc2)nc1CCOc1ccc(CC(Nc2ccccc2C(=O)c2cccc(C(=O)O)c2)C(=O)O)cc1 (configuration not stated) | – |
| 2.4 | 0.302 | CCCOC(=O)c1ccccc1NC(Cc1ccc(OCCc2nc(-c3ccccc3)oc2C)cc1)C(=O)O (configuration not stated) | – |
| > 3160 | 4900 | Cc1oc(-c2ccccc2)nc1CCOc1ccc(CC(Nc2ccccc2C(=O)O)C(=O)O)cc1 (configuration not stated) | – |
| 1.48 | – | CN(CCOc1ccc(CC(Nc2ccccc2C(=O)c2ccccc2)C(=O)O)cc1)c1nc2ccccc2o1 (configuration not stated) | – |
| 15.5 | 407 | Cc1oc(-c2ccccc2)nc1CCOc1ccc(CC(Nc2ccccc2C(=O)c2ccc(CN(C)C)cc2)C(=O)O)cc1 (configuration not stated) | – |
| 2.75 | 45.7 | CN(CCOc1ccc(CC(Nc2ccccc2C(=O)c2cccs2)C(=O)O)cc1)c1nc2ccccc2o1 (configuration not stated) | – |
| 4.17 | 17.4 | Cc1oc(-c2ccccc2)nc1CCOc1ccc(CC(Nc2ccccc2C(=O)c2ccc(CO)cc2)C(=O)O)cc1 (configuration not stated) | solubility [3]: 22 µg/mL (≈ 38.2 µM); solubility [4]: 75 µg/mL (≈ 130 µM) |

From ChEMBL document CHEMBL1131297, “N-(2-Benzoylphenyl)-L-tyrosine PPARgamma agonists. 3. Structure-activity relationship and optimization of the N-aryl substituent” (J Med Chem, 1998)
